TRPML3 ag: agonists of human TRPML3 channel; HEK293 TRPML3-YFP, Fluo-8 calcium fluorescence; 100% = the carbachol control signal; activation, % at 3 µM; actives 0.29% (n = 220,000);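 active = activation above its plate's cutoff, the mean activation of the plate's test wells plus 3 SD, cut at about 12% in these data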;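 also: 0% = DMSO only wells and 100% = carbachol wells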
Target sequence (Q8TDD5 whole entry, looked up): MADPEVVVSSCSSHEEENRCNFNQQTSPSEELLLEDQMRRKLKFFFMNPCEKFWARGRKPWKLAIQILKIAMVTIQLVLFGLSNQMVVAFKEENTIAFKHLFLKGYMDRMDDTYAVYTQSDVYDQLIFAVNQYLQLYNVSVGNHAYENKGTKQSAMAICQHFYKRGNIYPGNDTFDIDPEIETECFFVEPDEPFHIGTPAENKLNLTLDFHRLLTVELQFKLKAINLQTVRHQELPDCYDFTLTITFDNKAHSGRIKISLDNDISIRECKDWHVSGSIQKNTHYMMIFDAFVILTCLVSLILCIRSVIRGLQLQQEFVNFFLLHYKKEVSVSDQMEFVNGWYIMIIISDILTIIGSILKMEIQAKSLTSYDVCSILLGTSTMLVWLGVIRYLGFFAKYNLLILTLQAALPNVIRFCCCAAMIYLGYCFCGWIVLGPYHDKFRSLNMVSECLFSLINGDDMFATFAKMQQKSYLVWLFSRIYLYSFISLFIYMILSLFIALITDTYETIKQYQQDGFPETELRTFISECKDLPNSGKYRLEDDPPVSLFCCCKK
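Material: HEK293 cells stably carrying human TRPML3-YFP; compound dosing: single dose, 3 µM final nominal compound, 0.3% DMSO final; incubation: 1-h 37 °C dye load, 5-s basal, 120-s post-compound reads; technique: Fluo-8 intracellular calcium fluorescence, excitation 470-495 nm, emission 515-575 nm; read-out basis: percent activation from peak-to-basal fluorescence ratio, scaled between DMSO and carbachol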
zfTRPN1 agonist: agonists of zebrafish TRPN1 channel. HEK293 zebrafish TRPN1-YFP, Fluo-8 calcium fluorescence; 100% = response to 87 µM carbachol. activation, % at 3 µM. actives 0.18% (n = 220,000);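 active = activation above its plate's cutoff, the mean activation of test wells on that plate plus 3 SD, cut at about 19% in these data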;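 also: 0% = DMSO alone and 100% = 87 µM carbachol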
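Material: zebrafish TRPN1-YFP in HEK293 cells; Doses: single test compound dose, 3 µM nominal, 0.3% DMSO; Timing: dye loading 1 h at 37 °C, then 30 min room temperature; Technique: intracellular calcium fluorescence with Fluo-8; Benchmarks: high carbachol 87 µM, low DMSO alone.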
CRFBP-R2 block: blocks CRF-induced signaling of the CRF-BP/CRF-R2 complex; HEK293 CRF-R2/CRF-BP, CRF-induced calcium fluorescence; AID 588475; actives 0.59% (n = 350,000); inhibition, % at 11.8 µM;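 active = inhibition of the ligand-induced calcium signal above about 50% at the single tested concentration, limit read from the data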
CRFBP-R2 agonist: CRF-BP/CRF-R2 complex agonism; actives 0.46% (n = 350,000); activation, % at 13.2 µM; HEK293 CRF-R2/CRF-BP, calcium dye fluorescence (FLIPR); percent of saturating CRF peptide response; AID 588473;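 active = activation of at least 50%, plus an integration ratio under a set limit after plate pattern correction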;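 also: plate controls were neutral control wells without compound for no effect and CRF at EC100 for full effect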
The depositor's hits bear a star; / = no result shown. The list is not random: actives were taken first. Their share in the collection is about 1.2%.

SMILES	TRPML3 ag	zfTRPN1 agonist	CRFBP-R2 block	CRFBP-R2 agonist
CCCCNc1c(-c2cccc(-c3cc(C(C)=O)cs3)c2)nc2cc(C)ccn12	/	/	-12	0
O=C1/C(=C\c2ccncc2)CCc2ccccc21	/	/	5	-3
Cc1ccc(C(C(=O)NC(C)(C)C)N(Cc2cccnc2)C(=O)C(=O)NC2CCCCC2)o1 (stereo not given)	0	0	0	0
CCOc1ccc([N+](=O)[O-])cc1CNC1CCCCCCC1	/	/	-19	-2
S=C(NC1CCCCC1)c1ccc2c(c1)OCO2	-1	-1	14	0
COc1ccc(/C=C/C(=O)NC(=S)Nc2ccc(S(=O)(=O)Nc3cc(OC)ncn3)cc2)cc1	0	2	58*	-2
Cc1ccccc1CN1CCC(n2nccc2NC(=O)CCOc2ccccc2)CC1	/	/	-5	0
Cn1nc([N+](=O)[O-])c(C(C#N)c2ccccn2)c(Cl)c1=O (stereo not given)	2	1	3	-2
Cc1ncc(N=Nc2ccccc2)c(-c2ccccc2)n1	0	0	-7	-2
ClC(=C\c1ccccc1)/C=N/N1CCN(c2ccccn2)CC1	1	1	20	0
CCc1ccccc1NC(=O)c1ccc(Cn2cc([N+](=O)[O-])cn2)cc1	3	5	10	24
Cc1cccc(NC(=O)C2CC2c2ccccc2)c1C (stereo not given)	/	/	-13	70*
COc1ccc(C2=CC(c3ccc(OC)c(OC)c3)n3nnnc3N2)c(OC)c1 (stereo not given)	0	2	-1	88*
O=C1CSC(=S)N1/N=C/c1cc(Br)c(O)c(Br)c1	/	/	-219	185*
CN(C)c1ccc(/C=C/c2nc3ccccc3s2)cc1	0	2	-84	65*
CC1(C)C(=O)OC(c2cccn2-c2ccc([N+](=O)[O-])cc2)C(C)(C)C1=O (stereo not given)	1	0	32	-2
O=C(O)c1ccc(CSCc2ccccc2F)o1	1	1	-3	-1
C#CCOCCOCCOCCNc1nc(N2CCN(C(=O)[C@H]([C@@H](C)CC)n3cc(CCC(=O)O)nn3)CC2)nc(N2CCN(C(=O)[C@H](CCCCN)n3cc(CCC(=O)O)nn3)CC2)n1	/	/	8	-6
CCOC(=O)Cc1csc(NC(=O)C(C)c2ccc([N+](=O)[O-])cc2)n1 (stereo not given)	16*	22*	-32	29
Cc1ccc(NC(=O)CCn2c(=S)oc3ccccc32)cc1	0	-1	-12	1
CC(=C1SC(=S)NC1=O)c1ccccc1	/	/	33	-4
CCN(C(=O)CSc1nnnn1-c1ccc(Cl)cc1)C1CCS(=O)(=O)C1 (stereo not given)	/	/	-12	0
CCOC(=O)N1CCN(Cc2c(F)cccc2Cl)CC1	0	0	-2	2
Cc1ccc(C(=O)N2c3ccccc3N(Cc3ccccc3)C(=O)C2(C)C)cc1	-1	-2	52*	6
CCOc1ccccc1NC(=O)CCc1nnc2ccc(N3CCC(C)CC3)nn12	/	/	69*	0
SMILES	TRPML3 ag	zfTRPN1 agonist	CRFBP-R2 block	CRFBP-R2 agonist
O=C(Nc1ccc(S(=O)(=O)Nc2ccccc2F)cc1)N1CCCCC1	/	/	-11	0
Cc1cccn2c(/C=N/OCc3cccc(F)c3)c(-c3ccc(Cl)cc3)nc12	0	1	95*	-3
O=C(O)C1=C[C@@H](c2ccc(Br)cc2)C[C@@H](OCc2ccc(CO)cc2)O1	0	1	76*	-1
O=S(=O)(Nc1nc2ccccc2nc1Nc1ccc(N2CCOCC2)cc1)c1cc(Cl)ccc1Cl	0	2	50	51*
COc1ccc(N(CC(=O)N/N=C/c2ccc3c(c2)OCO3)S(=O)(=O)c2ccc(NC(C)=O)cc2)cc1	0	0	54*	1
Cc1ccc(CNC(=O)COC(=O)CSc2cc(C)c(Br)cc2C)cc1	0	2	5	-1
COC(=O)C(CCSC)NC(=O)/C=C/c1ccc(OC)cc1 (stereo not given)	1	-1	0	0
Cc1c(C(=O)NCc2cccnc2)oc2ccccc12	0	2	62*	-1
Cc1ccccc1C(=O)NNC(=S)NC(=O)COc1ccccc1	0	0	11	129*
O=C(CCCn1c(SCC(=O)NC2CCCCC2)nc2ccccc2c1=O)NCC1CCCO1 (stereo not given)	0	1	2	2
CC(C)c1cc(C(F)(F)F)nc(NNc2nc(C(C)C)cc(C(F)(F)F)n2)n1	/	/	54*	0
Cc1ccc(C)n1-c1ccc(C(=O)N2CCOCC2)cc1	1	0	-3	9
Clc1cccc(CSc2nnc(-c3ccccn3)n2Cc2ccco2)c1	-1	-2	12	-1
COc1ccc(NC(=O)C2=C(C)NC(=O)NC2c2cccs2)c(OC)c1 (stereo not given)	1	2	-9	-2
O=C1C2C3C=CC(C3)C2C(=O)N1c1ccc2ccccc2n1 (stereo not given)	1	0	10	-1
Cc1ccc(C(=O)CNc2ccccc2C)cc1	1	1	-23	0
COc1ccc2c(c1)/C(=C/c1cc(OC)c(OC)c(OC)c1)C(=O)N2	/	/	106*	-3
O=C(O)CCCN1C(=O)/C(=C/c2ccc(-c3nc4ccccc4s3)o2)SC1=S	0	0	-1	-1
Cc1cccc(CSc2ccc3nnc(-c4cccs4)n3n2)c1	0	-1	63*	3
O=C1NC(=O)C2(N1)C(=O)c1cccc3cccc2c13 (stereo not given)	/	/	-42	85*
COc1ccc(OC(C)C(=O)Nc2ccc([N+](=O)[O-])cc2)cc1 (stereo not given)	-1	2	38	0
CC(C)(C)n1nc2c(c1NC(=O)Cc1ccccc1)CS(=O)(=O)C2	-1	-1	55*	-4
CC(=O)Oc1oc(-c2ccccc2)nc1C=Nc1ccccc1	1	0	-14	57*
Cc1cc(C)c2nc(NC(=O)c3ccc([N+](=O)[O-])o3)sc2c1	/	/	6	0
CCOC(=O)c1c(-c2ccc(OC)cc2)csc1NC(=O)CNCc1ccco1	-1	-1	78*	3
O=C1CCN(Cc2ccccc2)N1	/	/	-5	0
COc1ccc(-c2sc3ccccc3c2-c2ccc(OCCN3CCCCC3)cc2)cc1	/	/	62*	8
CCOC(=O)c1cccc(NS(=O)(=O)Cc2ccccc2)c1	-1	-3	149*	-4
COc1ccc2[nH]c(=O)c(CN(Cc3cccs3)C(=S)NCC3CCCO3)cc2c1 (stereo not given)	-1	2	-2	-1
CSCCC(NC(=O)c1ccco1)C(=O)OC(C)C(=O)NC(=O)NC1CCCCC1 (stereo not given)	62*	121*	-60	183*

Screening data: PubChem BioAssay, several laboratories
